From ChEMBL document CHEMBL4680371, “Design and Structure-Activity Relationship of a Potent Furin Inhibitor Derived from Influenza Hemagglutinin” (ACS Med Chem Lett, 2021)
Calls of active or inactive are those of the source. The rule behind the calls is not given here. Where a SMILES comes first, the peptide text is derived from it.

Key:
[1] = Stability of the compound in CD1 mouse plasma assessed as intact compound remaining measured after 2 mins by LC-MS/MS analysis; type: ADME, cell-free; conditions: read-out: Stabilty
Procedure, shortened: (§1)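 Peptide incubated ex vivo in mouse plasma at 37 °C and sampled at several time points, using the ng/mL concentration range. Intact peptide quantified by high-resolution mass spectrometry and expressed as percentage remaining; t1/2 derived from the time course. Each time point run in triplicate; mean and mean ± SD reported.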

[2] = molecular target: T1, Furin (Homo sapiens, UniProt P09958); experiment: Inhibition of recombinant soluble human furin using pyroGlu-Arg-Thr-Lys-Arg-methyl-coumaryl-7-amide as substrate measured after 1 hr
T1 sequence (P09958 whole entry): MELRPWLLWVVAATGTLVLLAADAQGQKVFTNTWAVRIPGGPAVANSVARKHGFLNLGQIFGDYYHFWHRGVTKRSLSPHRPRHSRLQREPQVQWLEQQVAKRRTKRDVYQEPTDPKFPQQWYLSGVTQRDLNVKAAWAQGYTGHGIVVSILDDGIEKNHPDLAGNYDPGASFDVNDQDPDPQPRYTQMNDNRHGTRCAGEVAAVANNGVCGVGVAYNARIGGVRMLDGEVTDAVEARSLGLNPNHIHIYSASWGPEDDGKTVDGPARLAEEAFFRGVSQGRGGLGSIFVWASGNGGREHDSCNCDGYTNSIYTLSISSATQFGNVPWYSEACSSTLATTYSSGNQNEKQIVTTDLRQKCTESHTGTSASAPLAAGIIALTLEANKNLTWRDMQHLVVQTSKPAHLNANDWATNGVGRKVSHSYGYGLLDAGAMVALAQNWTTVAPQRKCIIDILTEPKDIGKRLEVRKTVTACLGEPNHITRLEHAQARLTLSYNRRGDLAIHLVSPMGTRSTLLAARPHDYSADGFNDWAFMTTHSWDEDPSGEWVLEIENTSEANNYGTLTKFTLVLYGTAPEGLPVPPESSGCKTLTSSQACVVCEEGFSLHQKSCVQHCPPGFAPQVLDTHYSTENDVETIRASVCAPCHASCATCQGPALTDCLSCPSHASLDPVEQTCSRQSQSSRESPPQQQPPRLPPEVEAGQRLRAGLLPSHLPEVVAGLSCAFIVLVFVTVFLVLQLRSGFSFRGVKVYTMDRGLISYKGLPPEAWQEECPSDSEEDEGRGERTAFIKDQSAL
Procedure, shortened: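 Soluble human recombinant furin was tested in a competitive kinetic assay. Ki is reported as the mean ± SD of at least two independent experiments.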

[3] = Half life in CD1 mouse plasma by LC-MS/MS analysis; type: ADME, cell-free; conditions: CD1, mouse; procedure, shortened: as §1
[4] = molecular target: T2, Proprotein convertase subtilisin/kexin type 7 (Homo sapiens) (UniProt Q16549); experiment: Inhibition of recombinant soluble human PC7 using pyroGlu-Arg-Thr-Lys-Arg-methyl-coumaryl-7-amide as substrate measured after 1 hr
T2 sequence (whole entry): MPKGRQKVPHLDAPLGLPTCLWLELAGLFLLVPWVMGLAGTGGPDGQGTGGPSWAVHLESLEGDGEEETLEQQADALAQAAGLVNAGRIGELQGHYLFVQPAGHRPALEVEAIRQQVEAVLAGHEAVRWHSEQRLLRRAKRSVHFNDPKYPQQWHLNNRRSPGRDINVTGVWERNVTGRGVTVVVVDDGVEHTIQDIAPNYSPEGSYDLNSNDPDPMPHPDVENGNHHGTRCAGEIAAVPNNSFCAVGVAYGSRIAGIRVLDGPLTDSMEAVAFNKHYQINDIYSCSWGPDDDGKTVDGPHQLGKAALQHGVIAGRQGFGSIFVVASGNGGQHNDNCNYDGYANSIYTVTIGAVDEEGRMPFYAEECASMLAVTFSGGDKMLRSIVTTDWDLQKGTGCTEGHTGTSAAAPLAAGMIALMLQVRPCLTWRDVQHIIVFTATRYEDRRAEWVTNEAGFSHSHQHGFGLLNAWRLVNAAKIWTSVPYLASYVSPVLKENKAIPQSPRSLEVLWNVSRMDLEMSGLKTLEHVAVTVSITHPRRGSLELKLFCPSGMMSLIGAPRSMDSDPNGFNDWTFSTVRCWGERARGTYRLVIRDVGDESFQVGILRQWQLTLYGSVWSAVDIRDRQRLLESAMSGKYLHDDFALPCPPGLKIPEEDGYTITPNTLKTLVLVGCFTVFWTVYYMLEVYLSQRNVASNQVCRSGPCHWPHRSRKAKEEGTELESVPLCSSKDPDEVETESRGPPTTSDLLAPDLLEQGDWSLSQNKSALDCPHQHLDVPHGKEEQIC

[5] = molecular target: T1, Furin; experiment: Potency index, ratio of CF1 Ki to test compound Ki for recombinant soluble human furin using pyroGlu-Arg-Thr-Lys-Arg-methyl-coumaryl-7-amide as substrate measured after 1 hr
[6] = molecular target: T3, Proprotein convertase subtilisin/kexin type 6 (Homo sapiens) (UniProt P29122); experiment: Inhibition of recombinant soluble human PACE4 using pyroGlu-Arg-Thr-Lys-Arg-methyl-coumaryl-7-amide as substrate measured after 1 hr
T3 sequence (whole entry): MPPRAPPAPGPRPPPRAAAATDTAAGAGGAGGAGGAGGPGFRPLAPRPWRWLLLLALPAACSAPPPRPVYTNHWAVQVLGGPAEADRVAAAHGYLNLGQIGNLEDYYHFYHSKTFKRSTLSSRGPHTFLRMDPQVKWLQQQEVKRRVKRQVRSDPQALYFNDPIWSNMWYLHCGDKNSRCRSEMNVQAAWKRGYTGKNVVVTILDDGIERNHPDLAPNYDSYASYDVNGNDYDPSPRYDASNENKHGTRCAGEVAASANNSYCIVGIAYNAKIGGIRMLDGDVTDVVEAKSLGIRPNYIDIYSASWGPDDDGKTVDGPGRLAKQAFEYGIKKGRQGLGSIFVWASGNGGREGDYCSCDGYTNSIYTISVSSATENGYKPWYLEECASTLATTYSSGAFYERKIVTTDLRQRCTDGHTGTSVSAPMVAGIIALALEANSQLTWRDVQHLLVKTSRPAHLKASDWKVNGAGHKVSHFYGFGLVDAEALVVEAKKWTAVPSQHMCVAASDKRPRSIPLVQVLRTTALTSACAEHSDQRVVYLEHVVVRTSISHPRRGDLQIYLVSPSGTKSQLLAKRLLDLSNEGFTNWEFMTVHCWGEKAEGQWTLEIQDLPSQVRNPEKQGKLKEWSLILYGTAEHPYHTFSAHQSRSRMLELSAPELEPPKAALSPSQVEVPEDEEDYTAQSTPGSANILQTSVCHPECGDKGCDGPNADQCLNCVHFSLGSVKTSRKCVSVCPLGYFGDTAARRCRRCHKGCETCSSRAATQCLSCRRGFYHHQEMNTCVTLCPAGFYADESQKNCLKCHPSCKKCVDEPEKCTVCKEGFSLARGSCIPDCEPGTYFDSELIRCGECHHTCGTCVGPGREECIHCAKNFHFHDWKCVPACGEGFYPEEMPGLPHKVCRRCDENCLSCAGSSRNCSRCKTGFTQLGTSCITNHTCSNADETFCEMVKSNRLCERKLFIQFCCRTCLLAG

[7] = molecular target: Proprotein convertase subtilisin/kexin type 5 (Homo sapiens) (UniProt Q92824); experiment: Inhibition of recombinant soluble human PC5 using pyroGlu-Arg-Thr-Lys-Arg-methyl-coumaryl-7-amide as substrate measured after 1 hr
Proprotein convertase subtilisin/kexin type 5 (Homo sapiens), sequence (Q92824 whole entry): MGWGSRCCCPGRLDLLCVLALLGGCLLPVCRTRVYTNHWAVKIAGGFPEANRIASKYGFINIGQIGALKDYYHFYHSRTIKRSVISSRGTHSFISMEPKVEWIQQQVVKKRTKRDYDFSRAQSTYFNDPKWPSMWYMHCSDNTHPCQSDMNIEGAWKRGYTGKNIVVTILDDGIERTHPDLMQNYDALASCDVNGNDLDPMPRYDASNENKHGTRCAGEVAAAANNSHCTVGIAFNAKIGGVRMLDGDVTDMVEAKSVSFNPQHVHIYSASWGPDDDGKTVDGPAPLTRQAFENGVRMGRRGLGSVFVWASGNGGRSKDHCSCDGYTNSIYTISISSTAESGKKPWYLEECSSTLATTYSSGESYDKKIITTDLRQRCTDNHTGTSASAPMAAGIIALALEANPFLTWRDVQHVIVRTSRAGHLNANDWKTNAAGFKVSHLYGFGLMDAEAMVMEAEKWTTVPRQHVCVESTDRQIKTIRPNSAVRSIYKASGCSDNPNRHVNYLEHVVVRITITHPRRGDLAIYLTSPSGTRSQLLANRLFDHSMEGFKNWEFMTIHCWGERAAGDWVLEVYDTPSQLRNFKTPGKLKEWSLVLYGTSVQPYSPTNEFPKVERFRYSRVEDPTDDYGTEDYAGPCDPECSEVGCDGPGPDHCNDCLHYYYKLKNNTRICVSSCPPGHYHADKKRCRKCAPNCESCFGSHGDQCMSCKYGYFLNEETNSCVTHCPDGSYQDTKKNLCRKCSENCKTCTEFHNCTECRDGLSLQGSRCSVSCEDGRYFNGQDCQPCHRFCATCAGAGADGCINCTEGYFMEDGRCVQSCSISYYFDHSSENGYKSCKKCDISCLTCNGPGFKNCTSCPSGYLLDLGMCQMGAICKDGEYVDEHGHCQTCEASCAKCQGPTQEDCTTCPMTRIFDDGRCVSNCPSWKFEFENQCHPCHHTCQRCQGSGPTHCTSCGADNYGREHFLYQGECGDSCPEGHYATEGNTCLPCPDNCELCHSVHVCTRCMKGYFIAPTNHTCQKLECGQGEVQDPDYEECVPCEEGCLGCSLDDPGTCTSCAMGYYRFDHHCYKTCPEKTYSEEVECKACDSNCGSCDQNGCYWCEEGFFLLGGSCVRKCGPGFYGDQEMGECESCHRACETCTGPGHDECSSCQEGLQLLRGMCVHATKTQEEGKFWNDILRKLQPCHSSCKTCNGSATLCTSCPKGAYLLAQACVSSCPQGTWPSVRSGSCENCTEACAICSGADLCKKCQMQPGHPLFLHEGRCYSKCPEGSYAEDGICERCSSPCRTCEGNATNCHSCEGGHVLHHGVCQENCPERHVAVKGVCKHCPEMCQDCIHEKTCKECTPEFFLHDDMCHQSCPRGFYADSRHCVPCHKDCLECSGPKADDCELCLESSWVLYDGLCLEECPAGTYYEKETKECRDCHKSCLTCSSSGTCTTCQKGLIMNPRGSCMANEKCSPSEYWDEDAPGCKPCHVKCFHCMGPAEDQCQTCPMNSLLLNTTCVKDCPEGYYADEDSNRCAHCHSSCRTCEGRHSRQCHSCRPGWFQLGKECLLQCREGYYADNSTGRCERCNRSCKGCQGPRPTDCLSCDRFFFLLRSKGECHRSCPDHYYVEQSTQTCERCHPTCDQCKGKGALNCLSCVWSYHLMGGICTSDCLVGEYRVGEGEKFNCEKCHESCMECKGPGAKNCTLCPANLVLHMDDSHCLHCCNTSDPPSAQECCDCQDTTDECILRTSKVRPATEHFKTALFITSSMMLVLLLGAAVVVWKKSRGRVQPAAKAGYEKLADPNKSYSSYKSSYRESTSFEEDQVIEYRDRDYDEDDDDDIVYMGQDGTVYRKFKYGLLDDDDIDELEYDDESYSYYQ

Compound CC[C@H](C)[C@H](NC(=O)[C@H](CCCNC(=N)N)NC(=O)[C@H](C)NC(=O)[C@@H]1CCCN1C(C)=O)C(=O)N[C@@H](CCCNC(=N)N)C(=O)N[C@@H](CCCCN)C(=O)N[C@@H](CCCCN)C(=O)N[C@@H](CCCNC(=N)N)C(=O)N[C@H](C(N)=O)[C@@H](C)O (Ac-PARIRKKRT-NH2) has a remaining at 2 min [1] of 15%, a Ki [2] of 8 nM and a half-life [3] of 44.4 s.
For CC[C@H](NC(=O)[C@H](CCCNC(=N)N)NC(=O)[C@H](C)NC(=O)[C@H]1CCCN1C(C)=O)C(=O)N[C@@H](CCCNC(=N)N)C(=O)N[C@@H](CCCCN)C(=O)N[C@@H](CCCCN)C(=O)N[C@@H](CCCNC(=N)N)C(=O)N[C@H](C(N)=O)[C@@H](C)O, the remaining at 2 min [1] was 25%, the Ki [2] was 11 nM and the half-life [3] was 66.6 s.
In the case of CC[C@H](C)[C@H](NC(=O)[C@H](CCCNC(=N)N)NC(=O)[C@H](C)NC(=O)[C@H](CCCNC(=N)N)NC(C)=O)C(=O)N[C@@H](CCCNC(=N)N)C(=O)N[C@@H](CCCCN)C(=O)N[C@@H](CCCCN)C(=O)N[C@@H](CCCNC(=N)N)C(=O)N[C@H](C(N)=O)[C@@H](C)O, the inhibition [4] is reported as “inactive”, the Ratio Ki [5] is reported as 2 and the inhibition [6] is reported as “Active”. For the same compound, the inhibition [7] was “Active” and the Ki [2] was 6 nM.
CC(=O)N[C@@H](CCCNC(=N)N)C(=O)N[C@@H](C)C(=O)N[C@@H](CCCNC(=N)N)C(=O)N[C@H](C(=O)N[C@@H](CCCNC(=N)N)C(=O)N[C@@H](CCCCN)C(=O)N[C@@H](CCCCN)C(=O)N[C@@H](CCCNC(=N)N)C(=O)N[C@H](C(N)=O)[C@@H](C)O)C(C)C gave a Ratio Ki [5] of 2 and a Ki [2] of 7 nM.
